In paper PMC9179932 (Nature chemical biology, 2022):

Experiments:
[1] = target: recombinant DPP9 (Homo sapiens, UniProt Q86TI2); test: AP-AMC-based DPP9 substrate assay; assay type: biochemical; details: Supplementary Table 1
Outline: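 Recombinant DPP9 (1 nM) is dispensed into 384-well plates and test compound is added by pintool over a concentration series. Reaction starts with 25 μM AP-AMC. Cleavage is read as rising fluorescence (ex/em 380/460 nm) at 25 °C for 30 min.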

[2] = target: T1, PEPD (Homo sapiens, UniProt P12955); test: PEPD assay; assay type: biochemical
T1 sequence (P12955 1-493): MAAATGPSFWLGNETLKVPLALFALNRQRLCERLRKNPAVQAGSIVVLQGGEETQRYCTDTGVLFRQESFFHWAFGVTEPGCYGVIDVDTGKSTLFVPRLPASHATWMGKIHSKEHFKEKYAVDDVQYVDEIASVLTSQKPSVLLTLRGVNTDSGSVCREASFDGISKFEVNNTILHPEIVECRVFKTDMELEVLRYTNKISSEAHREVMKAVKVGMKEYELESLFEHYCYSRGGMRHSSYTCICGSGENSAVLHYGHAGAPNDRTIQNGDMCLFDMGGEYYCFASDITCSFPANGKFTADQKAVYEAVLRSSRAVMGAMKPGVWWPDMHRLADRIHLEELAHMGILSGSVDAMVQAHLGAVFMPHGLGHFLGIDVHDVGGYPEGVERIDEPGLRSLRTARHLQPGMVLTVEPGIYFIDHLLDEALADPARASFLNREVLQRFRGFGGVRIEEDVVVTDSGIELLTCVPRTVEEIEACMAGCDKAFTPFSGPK
Outline: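 His-tagged human PEPD is expressed in E. coli Rosetta DE3 (IPTG, 4 h, 37 °C) and purified on TALON resin. Enzyme at 50 nM is mixed with Ala-Pro (40 μM final) and test compound. Liberated alanine is measured fluorometrically (resorufin, ex/em 535/587 nm) at 25 °C with an L-alanine assay kit.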

[3] = target: T2, prolidase (PEPD) (Homo sapiens, UniProt P12955); test: Prolidase activity; assay type: biochemical; details: dose-dependent
T2 sequence (P12955 1-493): T1 sequence (P12955 1-493)
Outline: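 THP-1 lysates are normalised to 5 mg ml−1 and incubated with Ala-Pro dipeptide (40 μM final) and test compound at varying doses. Released alanine is quantified as increasing resorufin fluorescence (535/587 nm) at 25 °C using an L-alanine detection kit.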

[4] = tested on: bestatin-sensitive aminopeptidases; test: Recombinant aminopeptidase AMC reporter assays; assay type: biochemical; details: Supplementary Table 1
Outline: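 Recombinant enzymes are incubated with test compound over a concentration range, then AMC substrate is added. Enzyme and substrate pairs: RNPEP 1.4 nM with 200 μM R-AMC; DPP3 0.6 nM with 100 μM RR-AMC; LTA4H 114.3 nM with 400 μM R-AMC; NPEPPS 1 nM with 10 μM L-AMC; ANPEP 1.2 nM with 100 μM A-AMC. Fluorescence (380/460 nm) is recorded at 25 °C for 30 min.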

[5] = target: T1, PEPD; test: CETSA in HEK 293T lysates; assay type: binding; details: 10 μM
Outline: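 HEK 293T cells are sonicated and cleared at 10,000g for 10 min. Clarified lysate is incubated with test compound (10 μM) for 30 min, then heated for 30 min at a temperature series. Aggregates are pelleted at 18,000g for 20 min, and the soluble supernatant is immunoblotted for the target.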

[6] = target: NPEPPS (Homo sapiens, UniProt P55786); test: CETSA in HEK 293T lysates; assay type: binding; details: 10 μM
Outline: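 HEK 293T cells homogenised by sonication; debris cleared at 10,000g for 10 min. Clarified lysate incubated 30 min with test compound, then heated 30 min at a series of set temperatures between 38.7 and 70.9 °C. Aggregates pelleted at 18,000g for 20 min; soluble target in supernatant detected by immunoblotting.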

[7] = target: T1, PEPD; test: CETSA in THP-1 cell lysates; assay type: binding; details: 0.5, 5 μM
Outline: (§1)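 THP-1 (Cas9) cell lysate is made by sonication and cleared at 10,000g for 10 min. It is exposed to test compound (0.5 or 5 μM) for 30 min, then heated 30 min at 40.6, 50.8, 60.1 or 70.9 °C. After spinning at 18,000g for 20 min, the soluble fraction is immunoblotted.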

[8] = target: T3, XPNPEP1 (Homo sapiens, UniProt Q9NQW7); test: CETSA in THP-1 cell lysates; assay type: binding; details: 0.5, 5 μM
Outline: as §1
Target sequence in this assay (Q9NQW7 whole entry): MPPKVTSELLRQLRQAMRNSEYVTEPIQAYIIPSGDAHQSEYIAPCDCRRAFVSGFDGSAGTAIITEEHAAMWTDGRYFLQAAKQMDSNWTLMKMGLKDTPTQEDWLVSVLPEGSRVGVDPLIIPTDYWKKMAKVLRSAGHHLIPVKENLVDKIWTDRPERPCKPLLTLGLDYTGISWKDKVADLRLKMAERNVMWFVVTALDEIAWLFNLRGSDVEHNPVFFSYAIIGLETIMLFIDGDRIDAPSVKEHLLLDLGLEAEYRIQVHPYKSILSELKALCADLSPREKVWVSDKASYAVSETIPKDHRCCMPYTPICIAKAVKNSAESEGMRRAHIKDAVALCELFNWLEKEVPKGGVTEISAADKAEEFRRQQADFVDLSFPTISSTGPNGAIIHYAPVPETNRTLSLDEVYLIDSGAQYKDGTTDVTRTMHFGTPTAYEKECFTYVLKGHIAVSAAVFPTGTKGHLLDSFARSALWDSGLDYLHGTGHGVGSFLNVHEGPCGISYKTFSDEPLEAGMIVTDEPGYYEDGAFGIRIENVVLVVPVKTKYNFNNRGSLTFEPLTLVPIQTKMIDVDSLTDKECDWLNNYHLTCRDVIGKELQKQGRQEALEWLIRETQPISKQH

[9] = target: T4, XPNPEP3 (Homo sapiens, UniProt Q9NQH7); test: CETSA in THP-1 cell lysates; assay type: binding
Outline: as §1

[10] = target: T3, XPNPEP1; test: XPNPEP1 enzymatic assay; assay type: biochemical; details: Supplementary Table 2
Outline: (§2)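 Enzymes are XPNPEP1 recombinant at 3.5 nM, or XPNPEP3 FLAG-immunoprecipitated after 48 h overexpression in HEK 293T. Each is treated with graded doses of test compound. H-Lys(abz)-Pro-Pro-pNA is added at 100 μM final, and fluorescence (ex/em 320/410 nm) is monitored for 30 min.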
Target sequence in this assay (Q9NQW7 whole entry, species assumed): as the sequence (Q9NQW7 whole entry) above

[11] = target: T4, XPNPEP3; test: XPNPEP3 enzymatic assay; assay type: biochemical; details: Supplementary Table 2
Outline: as §2

[12] = tested on: MV4;11 cells; test: MV4; assay type: cell-based; details: 24 h, CTG
[13] = target: NLRP1–DPP9 interaction (Homo sapiens, UniProt Q86TI2); test: DPP9 displacement from FLAG-NLRP1 on anti-FLAG beads; assay type: binding; details: VbP 10 μM; VP dipeptide 0.5, 5 mM; CQ31, CQ04 10 μM
NLRP1–DPP9 interaction, sequence (Q86TI2 whole entry): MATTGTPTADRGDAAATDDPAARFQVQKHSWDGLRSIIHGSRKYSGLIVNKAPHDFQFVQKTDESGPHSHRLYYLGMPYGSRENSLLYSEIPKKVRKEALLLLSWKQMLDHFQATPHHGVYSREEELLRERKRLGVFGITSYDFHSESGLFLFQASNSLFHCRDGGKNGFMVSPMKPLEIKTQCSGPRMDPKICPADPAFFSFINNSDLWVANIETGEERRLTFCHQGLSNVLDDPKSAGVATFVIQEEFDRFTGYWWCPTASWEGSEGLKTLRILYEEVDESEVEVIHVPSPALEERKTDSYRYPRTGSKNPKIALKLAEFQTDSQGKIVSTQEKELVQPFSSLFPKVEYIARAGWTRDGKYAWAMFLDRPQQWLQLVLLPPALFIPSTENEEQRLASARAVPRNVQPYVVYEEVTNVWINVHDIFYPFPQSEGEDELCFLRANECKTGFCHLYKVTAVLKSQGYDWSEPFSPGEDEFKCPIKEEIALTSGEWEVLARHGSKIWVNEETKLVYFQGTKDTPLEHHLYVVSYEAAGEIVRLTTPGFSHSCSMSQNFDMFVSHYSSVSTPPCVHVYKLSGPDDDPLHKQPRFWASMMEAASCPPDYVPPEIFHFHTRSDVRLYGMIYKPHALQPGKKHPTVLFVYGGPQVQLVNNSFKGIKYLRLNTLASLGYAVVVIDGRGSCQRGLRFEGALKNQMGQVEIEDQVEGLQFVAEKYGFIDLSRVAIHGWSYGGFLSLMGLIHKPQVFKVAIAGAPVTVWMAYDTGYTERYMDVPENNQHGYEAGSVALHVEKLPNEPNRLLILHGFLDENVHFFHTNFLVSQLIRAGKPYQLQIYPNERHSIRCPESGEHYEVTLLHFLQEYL

NPEPPS, sequence (P55786 whole entry): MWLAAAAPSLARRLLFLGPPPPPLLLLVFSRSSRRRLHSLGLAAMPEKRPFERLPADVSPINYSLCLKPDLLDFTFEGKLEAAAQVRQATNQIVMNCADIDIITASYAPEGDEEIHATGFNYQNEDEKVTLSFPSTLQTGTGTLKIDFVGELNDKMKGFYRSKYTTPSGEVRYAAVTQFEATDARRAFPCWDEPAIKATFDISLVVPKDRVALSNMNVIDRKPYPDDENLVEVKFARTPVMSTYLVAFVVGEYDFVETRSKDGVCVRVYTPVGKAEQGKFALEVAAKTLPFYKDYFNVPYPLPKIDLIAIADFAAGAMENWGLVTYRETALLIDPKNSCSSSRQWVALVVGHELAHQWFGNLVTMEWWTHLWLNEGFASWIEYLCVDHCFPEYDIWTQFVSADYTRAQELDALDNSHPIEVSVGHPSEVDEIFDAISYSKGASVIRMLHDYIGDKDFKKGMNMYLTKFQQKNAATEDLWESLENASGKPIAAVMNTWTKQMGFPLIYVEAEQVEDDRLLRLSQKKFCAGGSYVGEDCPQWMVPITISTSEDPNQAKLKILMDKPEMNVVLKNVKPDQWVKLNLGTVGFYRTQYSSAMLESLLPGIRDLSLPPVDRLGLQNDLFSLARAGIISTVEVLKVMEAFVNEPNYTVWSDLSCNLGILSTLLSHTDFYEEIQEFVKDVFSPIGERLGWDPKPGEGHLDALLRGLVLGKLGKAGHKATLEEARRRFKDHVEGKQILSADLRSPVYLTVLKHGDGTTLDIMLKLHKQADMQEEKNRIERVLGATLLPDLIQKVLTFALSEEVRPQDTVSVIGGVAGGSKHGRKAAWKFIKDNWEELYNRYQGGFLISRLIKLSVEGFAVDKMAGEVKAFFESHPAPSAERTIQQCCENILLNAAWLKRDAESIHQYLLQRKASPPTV
recombinant DPP9, sequence (Q86TI2 whole entry, species assumed): as the sequence (Q86TI2 whole entry) above

- direct DPP9 (DPP8/9) inhibition [1]: did not inhibit
- IC50 [2]: 160 nM
- prolidase activity (Ala-Pro dipeptide cleavage) in THP-1 cell lysates [3]: completely blocked prolidase activity
- inhibition of bestatin-sensitive aminopeptidases [4]: did not inhibit
- thermal stabilization of PEPD [5]: stabilized PEPD
- thermal stabilization of PEPD [7]: stabilize both PEPD and XPNPEP1
- thermal stabilization of XPNPEP1 [8]: stabilize both PEPD and XPNPEP1
- thermal stabilization of XPNPEP3 [9]: slightly stabilized XPNPEP3
- inhibition of XPNPEP1 enzymatic activity [10]: inhibits XPNPEP1 enzymatic activity
- inhibition of XPNPEP3 in an enzymatic assay [11]: inhibited XPNPEP3
SMILES: CC(C)C[C@@H](N)C(O)C(=O)N1CCC[C@H]1C(=O)O (stereo partly drawn) [CQ04, (2S,3R)-3-amino-2-hydroxy-5-methyl-hexanoyl-proline]
- thermal stabilization of NPEPPS [6]: nor the bestatin-sensitive aminopeptidase NPEPPS
- cytotoxicity in CASP1−/− MV4;11 cells ([12]; CASP1−/−): not cytotoxic
- cytotoxicity in WT MV4;11 cells ([12]; WT): not cytotoxic
- disruption of NLRP1–DPP9 interaction (DPP9 elution) [13]: had no impact on the NLRP1 ternary complex
